A short description of data set [1]: Drug recovery in human plasma at 10 uM after 6 hrs by LC-MS/MS analysis. The data set is classed as ADME, cell-free. The conditions noted are these: read-out: Drug recovery. Summed up:
(§1)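 Equilibrium dialysis: plasma with compound at 10 μM final on one side, 100 mM sodium phosphate pH 7.4 on the other. Equilibrated at 37 ± 1 °C for 6 h with shaking at 500 rpm. Both sides were sampled, proteins precipitated with organic solvent, and supernatants analysed by LC-MS/MS.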

Data set [2] in a line: Stability in rat liver microsomes assessed as CYP450-mediated drug degradation by measuring proportion of compound metabolised at 1 uM up to 60 mins in presence of NADPH by LC-MS/MS analysis. Type of data set: ADME. Particulars: read-out: Drug degradation. Summed up: (§2)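 Liver microsomes (1.0 mg protein/mL) were incubated with compound at 1 μM; reactions were started with 1 mM NADPH. No-NADPH incubations (0 and 60 min) served as stability controls. Reactions were stopped at 0, 5, 15, 30 and 60 min with ice-cold acetonitrile containing internal standard, then centrifuged. Parent loss was tracked by LC-MS/MS.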

A short description of data set [3]: Inhibition of Saccharomyces cerevisiae alpha-glucosidase using PNPG as substrate incubated for 10 mins by spectrophotometric method.
Data set [4] can be described thus: Intrinsic clearance in human liver microsomes at 1 uM up to 60 mins in presence of NADPH by LC-MS/MS analysis. Type of data set: ADME, Microsome. The conditions noted are these: 1 h. Summed up:
as §2

A short description of data set [5]: Protein binding in mouse plasma assessed as unbound fraction at 10 uM after 6 hrs by LC-MS/MS analysis. The data set is classed as ADME, cell-free. Summed up:
as §1

Another data set deals with Cytochrome P450 (Homo sapiens, UniProt P04798+P05177+P05181+P08684+P10632+P10635+P11509+P11712+P13584+P20813+P20815+P20853+P24462+P24903+P33260+P33261+P51589+P78329+P98187+Q02928+Q08477+Q16678+Q16696+Q5TCH4+Q6VVX0+Q7Z449+Q8TAV3+Q96SQ9+Q9HB55). The data set is described as follows: Stability in human liver microsomes assessed as CYP450-mediated drug degradation by measuring proportion of compound metabolised at 1 uM up to 60 mins in presence of NADPH by LC-MS/MS analysis. The data set is classed as ADME. The conditions noted are these: read-out: Drug degradation. The gist of the method: as §2

Data set [6] can be described thus: Octanol/aqueous buffer distribution coefficient, log D of compound after 1 hr by HPLC-UV analysis. Type of data set: physicochemical. The gist of the method:
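Compound was added to octanol and vortexed, then buffer was added. The mixture was shaken 1 h at room temperature, allowed to equilibrate 20 min and centrifuged at 4000 g for 30 min. Octanol and buffer layers were each quantified by HPLC-UV.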

Data set [7] in a line: Protein binding in mouse plasma assessed as bound fraction at 10 uM after 6 hrs by LC-MS/MS analysis. Type of data set: ADME, cell-free. Particulars: read-out: PPB (converted). The gist of the method:
as §1

Data set [8] in a line: Toxicity in STZ-treated diabetic Sprague-Dawley rat model assessed as decrease in body weight at 60 mg/kg, po administered once daily for 28 days. The conditions noted are these: in vivo, 672 h, time 28 day. Type of data set: organism-based. The gist of the method:
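Male Sprague-Dawley rats (250–320 g, 8–10 weeks) were made diabetic with a single STZ dose (70 mg/kg ip in 0.1 mmol/L citrate buffer, pH 4.5). Random glucose above 125 mg/dl defined diabetes. Dosing was 60 mg/kg in 0.5% saline by gastric gavage once daily for 4 weeks, n=6 per group, with vehicle controls. Body weight was recorded before and after treatment; mean ± SD, 2-way ANOVA.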

A further data set concerns Saccharomyces cerevisiae. As to the kind of experiment: Binding affinity to Saccharomyces cerevisiae alpha-glucosidase assessed as decrease in fluorescence intensity at 6.25 to 25 ng/ml after 30 mins by spectrofluorometric method. The conditions noted are these: dose 6.25-25 ng/ml. The gist of the method: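 Yeast α-glucosidase (1.5 U) was pretreated with compound at 6.25 and 25 ng/ml for 30 min at 37 °C. Intrinsic Trp fluorescence was excited at 295 nm and the emission (peak 330 nm) recorded at 298 K. Quenching was scored against free enzyme.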

In a further data set the target is T1, Alpha-mannosidase (Canavalia ensiformis, UniProt C0HJB3).
T1 sequence (C0HJB3 whole entry): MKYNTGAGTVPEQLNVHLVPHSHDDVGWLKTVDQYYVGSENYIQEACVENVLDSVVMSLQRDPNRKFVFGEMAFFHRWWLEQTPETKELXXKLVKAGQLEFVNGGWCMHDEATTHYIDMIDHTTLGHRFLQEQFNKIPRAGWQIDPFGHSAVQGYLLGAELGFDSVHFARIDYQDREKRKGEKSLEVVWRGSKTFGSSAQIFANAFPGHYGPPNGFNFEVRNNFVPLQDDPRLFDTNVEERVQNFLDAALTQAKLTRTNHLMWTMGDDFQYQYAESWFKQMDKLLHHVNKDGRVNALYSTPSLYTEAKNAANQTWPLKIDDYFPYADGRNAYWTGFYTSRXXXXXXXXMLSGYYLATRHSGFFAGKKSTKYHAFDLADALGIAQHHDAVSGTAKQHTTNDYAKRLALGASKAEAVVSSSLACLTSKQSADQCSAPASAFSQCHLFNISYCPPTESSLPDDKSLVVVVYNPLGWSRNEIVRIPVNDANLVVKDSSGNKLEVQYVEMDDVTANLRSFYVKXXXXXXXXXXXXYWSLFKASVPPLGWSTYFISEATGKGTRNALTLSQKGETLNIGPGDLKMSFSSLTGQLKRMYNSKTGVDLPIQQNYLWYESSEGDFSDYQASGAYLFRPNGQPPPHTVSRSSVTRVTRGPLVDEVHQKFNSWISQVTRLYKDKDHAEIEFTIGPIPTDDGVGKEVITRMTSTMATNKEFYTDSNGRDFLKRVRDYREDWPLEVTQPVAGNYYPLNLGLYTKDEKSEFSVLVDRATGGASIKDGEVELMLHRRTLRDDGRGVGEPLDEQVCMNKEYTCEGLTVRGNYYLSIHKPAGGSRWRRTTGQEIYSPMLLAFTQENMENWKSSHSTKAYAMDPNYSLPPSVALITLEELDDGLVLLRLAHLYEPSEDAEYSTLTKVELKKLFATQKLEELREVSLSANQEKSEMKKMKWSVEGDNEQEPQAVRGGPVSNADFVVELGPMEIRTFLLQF
As to the kind of experiment: Inhibition of jack bean alpha-mannosidase using […] as substrate incubated for 10 mins by spectrophotometric method.

Data set [9] is described as follows: Intrinsic clearance in rat liver microsomes at 1 uM up to 60 mins in presence of NADPH by LC-MS/MS analysis. The data set is classed as ADME, Microsome. Particulars: 1 h. Summed up:
as §2

The subject of a further data set is Rattus norvegicus. The data set is described as follows: Antidiabetic activity against STZ-induced type 1 diabetic Sprague-Dawley rat model assessed as decrease in fasting blood glucose level at 60 mg/kg, po administered once daily for 28 days. Type of data set: functional, organism-based. Particulars: time 28.0 day. Summed up: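 Male Sprague-Dawley rats (250–320 g, 8–10 weeks) were given STZ 70 mg/kg ip once in 0.1 mmol/L citrate buffer, pH 4.5. Rats with random glucose >125 mg/dl at 4 days were counted diabetic. Dosing was 60 mg/kg in 0.5% saline by gavage once daily for 4 weeks, n=6 per group. After a 6 h fast, tail blood glucose was read by glucometer. Data are mean ± SD; 2-way ANOVA.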

Active and inactive are the calls of the source. The rule behind the calls is not given here.

Regarding `CCOC(=O)c1ccc(-n2c(/C=C3\OC(=O)c4c3cc(C)[nH]c4=O)ccc2CO)cc1`, the remaining at 6 h, 10 µM in data set [1] amounted to 56.7%. In addition, the results for the metabolised at 1 h, 1 µM (in data set [2]; on Cytochrome P450) were 95.2% and 96.3%, respectively. Further, the IC50 in data set [3] came to 0.56 µM; against Alpha-mannosidase it was 41.2 µM. The results for the CLint in data set [4] and in data set [9] were 54.8 µL/min/mg and 54.4 µL/min/mg, respectively. Also, the fraction unbound at 6 h, 10 µM in [5] and in [7] was 0.0899 each time. This compound had a logD at 1 h in data set [6] of 2.4. Moreover, the Activity entry in [8] is on record as “Non-Toxic”. Also, the result in the data set with Saccharomyces cerevisiae and in the data set on Rattus norvegicus was Active.

(Values after ChEMBL document CHEMBL4680156, “Discovery of novel pyrido-pyrrolidine hybrid compounds as alpha-glucosidase inhibitors and alternative agent for control of type 1 diabetes” (Eur J Med Chem, 2020).)
